Measured values pooled from the literature.
Compare with care: the assays were run in different laboratories.
Target: Cyclin-dependent kinase-like 1 (CDKL1, Homo sapiens, UniProt Q00532)

C[C@@H](c1cccc(C#N)c1)n1cc(Cl)cc(C(N)=O)c1=N  remaining binding (binding, competition with immobilised ligand; 1 µM): 100%
COc1ccnn2ncc(-c3ccnc(N(C)C)n3)c12  remaining binding (binding; 1 µM): 87%
CNCc1ccccc1-c1csc([C@@H](C)Nc2nc(C)nc3cc(OC)c(OC)cc23)c1  remaining binding (cell-free assay, competition with immobilised ligand; 1 µM): 93%
c1cncc(-c2cccc(Nc3nccc(NC4CCCCC4)n3)c2)c1  remaining binding (binding, competition with immobilised ligand; 10 µM): 70%
CNC(=O)[C@@H]1CC[C@@H](n2c(-c3ccc4cnccc4c3)nc3ccc(C(=O)NCc4cccc(C(N)=O)c4)cc32)C1  remaining binding (binding, competition with immobilised ligand; 1 µM): 90%
FC(F)(F)Oc1cccc(-c2cnc3ccc(-c4ccncc4)nn23)c1  remaining binding (cell-free assay, competition with immobilised ligand; 5 µM): 68%
C=CC(=O)N1CCC(C(=O)NCC(=O)N2CCN(c3nc(-c4cnc(N)nc4C(F)F)nc(N4CCOCC4)n3)CC2)CC1  remaining binding (binding, competition with immobilised ligand; 1 µM): 90%
Cc1nccc(COC(=O)N2C[C@@H]3[C@@H](CNC(=O)c4ccc5[nH]nnc5c4)[C@@H]3C2)n1  remaining binding (cell-free assay, competition with immobilised ligand; 1 µM): 81%
Cc1cnc(Nc2ccc(C(=O)N3CCC(N4CCCC4)CC3)cc2)nc1-c1cc2ccccc2s1  remaining binding (binding, competition with immobilised ligand; 1 µM): 50%
O=C(NCC1CCOCC1)c1n[nH]cc1NC(=O)c1c(F)cccc1F  remaining binding (binding, competition with immobilised ligand; 1 µM): 77%
CN(C)c1nccc(-c2cnn3ncccc23)n1  remaining binding (binding; 1 µM): 89%
COc1cnc(Nc2cccc(S(N)(=O)=O)c2)nc1N1CCN(c2ccccc2)C(=O)C1  remaining binding (binding, competition with immobilised ligand; 1 µM): 92%
CN(CCCC(F)(F)F)c1nccc(-c2cnn3ncccc23)n1  remaining binding (binding; 1 µM): 83%
C[C@@H](c1ccc(-n2cnc3c(N)ncnc32)cc1)N1CCc2nn(C)c(Cc3ccccc3)c2C1=O  remaining binding (binding, competition with immobilised ligand; 0.1 µM): 58%
O=C(NCCCN1CCOCC1)c1ccc(Nc2ncc(Cl)c(-c3ccc(Cl)s3)n2)cc1  remaining binding (binding, competition with immobilised ligand; 1 µM): 36%
Cc1nc(N2CC[C@@H](O)C2)ncc1-c1cc(C(F)(F)F)cc2[nH]ncc12  remaining binding (binding, competition with immobilised ligand; 1 µM): 77%
C[C@H]1CCN(c2nccc(-c3cnn4ncccc34)n2)C1  remaining binding (binding; 1 µM): 62%
CNC(=O)Nc1ccc2c(c1)CC[C@@]21OC(=O)N(CC(=O)N(Cc2ccc(F)cc2)[C@@H](C)C(F)(F)F)C1=O  remaining binding (binding, competition with immobilised ligand; 1 µM): 86%
O=C(c1ccc(Nc2nccc(-c3cc4ccccc4s3)n2)cc1)N1CCC(N2CCCC2)CC1  remaining binding (binding, competition with immobilised ligand; 1 µM): 71%
c1ccc(N2CCN(Cc3nc4ccccc4[nH]3)CC2)nc1  remaining binding (binding, competition with immobilised ligand; 1 µM): 78%
Cc1cnn2ncc(-c3ccnc(N(C)C)n3)c2c1  remaining binding (binding; 1 µM): 73%
